ChEMBL document CHEMBL1139692, “Optimization of pyrimidinyl- and triazinyl-amines as non-nucleoside inhibitors of HIV-1 reverse transcriptase” (Bioorg Med Chem Lett, 2006)

Columns and labels:
[1] = system: Human immunodeficiency virus 1; test: Antiviral activity against HIV1 3B in MT2 cells; type: functional, organism-based; conditions: Human immunodeficiency virus 1, 3B
In short: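 HIV-1 IIIB infection of human MT-2 T-cells. Protection was read by MTT colorimetric assay. Curves used triplicate samples at each concentration.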

[2] = Cytotoxicity against MT2 cells; type: cell-based; conditions: human
In short: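 Growth of MT-2 cells was measured by MTT colorimetric read-out, run at the same time as the anti-HIV-1 IIIB protection assay.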

[3] = Ratio of CC50 for MT cells/EC50 for HIV1; type: functional

SMILES | EC50 [1] | CC50 [2] | Ratio CC50/EC50 [3]
COCc1ccnc(Nc2ccc(Cl)c(OCC=C(C)C)c2)n1 | – | > 25000 nM | –
CC(C)=CCOc1cc(Nc2ncccn2)ccc1C#N | 17 nM | 36 nM | –
COc1cc(OC)nc(Nc2ccc(Cl)c(OCC=C(C)C)c2)n1 | 250 nM | 28000 nM | –
CC(C)=CCOc1cc(Nc2ncccn2)ccc1Cl | 200 nM | 2500 nM | –
CC(C)=CCOc1cc(Nc2nccc(C)n2)ccc1Cl | 39 nM | 150 nM | –
CCc1ccnc(Nc2ccc(Cl)c(OCC=C(C)C)c2)n1 | 16 nM | 330 nM | –
C/C=C/COc1cc(Nc2nccc(OC)n2)ccc1Cl | 89 nM | 17000 nM | –
COc1ncnc(Nc2ccc(Cl)c(OCC=C(C)C)c2)n1 | 31 nM | 18000 nM | –
CC(C)=CCOc1cc(Nc2ncnc(Cl)n2)ccc1Cl | – | 45000 nM | –
CCOc1ccnc(Nc2ccc(Cl)c(OCC=C(C)C)c2)n1 | 41 nM | 19000 nM | –
CC(C)=CCOc1cc(Nc2nc(C)nc(Cl)n2)ccc1Cl | 12000 nM | 40000 nM | –
COc1nc(C)nc(Nc2ccc(Cl)c(OCC=C(C)C)c2)n1 | 100 nM | 12000 nM | –
CSc1ncnc(Nc2ccc(C#N)c(OCC=C(C)C)c2)n1 | 5 nM | 8400 nM | >1000
COc1ccnc(Nc2ccc(Cl)c(Oc3ccccc3)c2)n1 | 2500 nM | 38000 nM | –
COc1ccnc(Nc2ccc(Cl)c(Oc3ccccc3C)c2)n1 | – | 13000 nM | –
COc1ccnc(Nc2ccc(Cl)c(Oc3cccc(C)c3)c2)n1 | 540 nM | 18000 nM | –
CC(C)=CCOc1cc(Nc2nccc(CO)n2)ccc1Cl | – | 220 nM | –
COc1nc(Nc2ccc(Cl)c(OCC=C(C)C)c2)nc(OC)n1 | 290 nM | 20000 nM | –
CNc1ncnc(Nc2ccc(Cl)c(OCC=C(C)C)c2)n1 | 31 nM | 3100 nM | –
COc1cc(N)nc(Nc2ccc(Cl)c(OCC=C(C)C)c2)n1 | 3000 nM | 19000 nM | –
COc1nc(Cl)nc(Nc2ccc(Cl)c(OCC=C(C)C)c2)n1 | – | 26000 nM | –
CC(C)=CCOc1cc(Nc2ncnc(Cl)n2)ccc1C#N | 310 nM | > 100000 nM | –
O=C1Nc2ccc(Cl)cc2[C@@](C#CC2CC2)(C(F)(F)F)O1 [EFAVIRENZ] | – | > 100 nM | –
Cc1cc(C#N)cc(C)c1Oc1nc(Nc2ccc(C#N)cc2)nc(N)c1Br [ETRAVIRINE] | – | > 1000 nM | –
Cc1ccnc2c1NC(=O)c1cccnc1N2C1CC1 [NEVIRAPINE] | – | > 10000 nM | –

Continued by falling EC50 [1], values first:

EC50 [1] | SMILES | CC50 [2] | Ratio CC50/EC50 [3]
13000 nM | Clc1ccc(Nc2ncccn2)cc1Oc1ccccc1 | 30000 nM | –
10000 nM | COc1ccnc(Nc2ccc(Cl)c(Oc3ccc(C)cc3)c2)n1 | > 100000 nM | –
2300 nM | C/C=C/COc1cc(Nc2ncccn2)ccc1Cl | 31000 nM | –
390 nM | CC(C)=CCOc1cc(Nc2ncnc(N)n2)ccc1Cl | 48000 nM | –
320 nM | COc1ccnc(Nc2ccc(Cl)c(Sc3ccccc3)c2)n1 | 21000 nM | –
160 nM | COc1cc(OC)nc(Nc2ccc(C#N)c(OCC=C(C)C)c2)n1 | 810 nM | –
75 nM | CC(C)=CCOc1cc(Nc2nccc(N)n2)ccc1Cl | 500 nM | –
22 nM | COc1nc(Nc2ccc(C#N)c(OCC=C(C)C)c2)nc(OC)n1 | > 100000 nM | >1000
18 nM | CSc1ccnc(Nc2ccc(Cl)c(OCC=C(C)C)c2)n1 | 2800 nM | –
15 nM | CC(C)=CCOc1cc(Nc2ncnc(N)n2)ccc1C#N | 200 nM | –
10 nM | COc1ccnc(Nc2ccc(Cl)c(OCC=C(C)C)c2)n1 | 9000 nM | –
9 nM | COc1nc(N)nc(Nc2ccc(C#N)c(OCC=C(C)C)c2)n1 | 110 nM | –
6 nM | CNc1ccnc(Nc2ccc(Cl)c(OCC=C(C)C)c2)n1 | 690 nM | –
5 nM | CNc1ccnc(Nc2ccc(C#N)c(OCC=C(C)C)c2)n1 | 22 nM | –
2 nM | COc1ccnc(Nc2ccc(C#N)c(OCC=C(C)C)c2)n1 | – | –
